Data taken from article PMC3583859 (RNA Biology, 2012).

T1: YchF (YchFE.coli) (Escherichia coli, UniProt P0ABU2)
T1 sequence (P0ABU2 1-363): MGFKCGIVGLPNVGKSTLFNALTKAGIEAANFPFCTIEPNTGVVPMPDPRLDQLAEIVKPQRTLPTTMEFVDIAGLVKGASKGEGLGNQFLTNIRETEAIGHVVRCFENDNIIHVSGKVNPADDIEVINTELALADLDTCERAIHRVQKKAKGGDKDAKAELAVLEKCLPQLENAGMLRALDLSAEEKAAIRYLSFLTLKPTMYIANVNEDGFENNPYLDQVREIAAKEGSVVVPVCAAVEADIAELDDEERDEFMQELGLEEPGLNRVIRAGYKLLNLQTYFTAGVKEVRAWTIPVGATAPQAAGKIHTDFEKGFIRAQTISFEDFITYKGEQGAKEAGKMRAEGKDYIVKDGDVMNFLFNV

B1: N-terminally His-tagged YchF from Escherichia coli (enzyme)
chain: T1 sequence (P0ABU2 1-363)

Tests used:
[1] = biological target: T1, YchF (YchFE.coli); test: equilibrium titration, intrinsic tryptophan fluorescence; assay type: binding
In short: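 Purified E. coli YchF in TAKM7 (50 mM Tris-Cl 7.5, 70 mM NH4Cl, 30 mM KCl, 7 mM MgCl2) titrated with nucleotides. Intrinsic fluorescence recorded in a stirred quartz cuvette: excitation 280 nm (2 nm slit), emission 295–400 nm in 1 nm steps (5 nm slits). With triphosphates, scans started immediately without equilibration. Spectra corrected against nucleotide titration into buffer alone.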

[2] = biological target: 70S ribosome from E. coli, purified (E. coli); test: co-sedimentation

Molecule	Kd [1]	Kd [2]	stoichiometry N [2]
Nc1nc2c(ncn2[C@@H]2O[C@H](COP(=O)(O)OP(=O)(O)OP(=O)(O)O)[C@@H](O)[C@H]2O)c(=O)[nH]1 [GTP]	206 ± 5 µM		
Nc1ncnc2c1ncn2[C@@H]1O[C@H](COP(=O)(O)OP(=O)(O)O)[C@@H](O)[C@H]1O [ADP]	14 ± 5 µM		
Nc1nc2c(ncn2[C@@H]2O[C@H](COP(=O)(O)OP(=O)(O)O)[C@@H](O)[C@H]2O)c(=O)[nH]1 [GDP]	151 ± 38 µM		
Nc1ncnc2c1ncn2[C@@H]1O[C@H](COP(=O)(O)OP(=O)(O)NP(=O)(O)O)[C@@H](O)[C@H]1O [ADPNP]	9 ± 8 µM		
B1		3.3 µM	0.3 YchF per 70S
